{"data": "Assay results from different studies", "target": "Phosphatidylinositol 4-phosphate 5-kinase type-1 gamma (PIP5K1C, Homo sapiens, UniProt O60331)", "note": "Lines come from different studies, so protocols differ."}
{"Structure (SMILES)": "O=C(c1ccc(Nc2ncc(Cl)c(-c3ccc(Cl)s3)n2)cc1)N1CCC(N2CCCC2)CC1", "test": "binding, competition with immobilised ligand", "setting": "1 µM", "remaining binding [%]": 72}
{"Structure (SMILES)": "CNC(=O)Nc1ccc2c(c1)CC[C@@]21OC(=O)N(CC(=O)N(Cc2ccc(F)cc2)[C@@H](C)C(F)(F)F)C1=O", "test": "cell-free assay, competition with immobilised ligand", "setting": "1 µM", "remaining binding [%]": 100}
{"Structure (SMILES)": "O=C(Nc1c[nH]nc1C(=O)NC1CCNCC1)c1cc(F)cc(F)c1", "test": "binding, competition with immobilised ligand", "setting": "1 µM", "remaining binding [%]": 87}
{"Structure (SMILES)": "Nc1ncc2c(n1)-c1c([nH]c3ccc(C#CC4CC4)cc13)CCCC2", "test": "binding, competition with immobilised ligand", "setting": "1 µM", "remaining binding [%]": 57}
{"Structure (SMILES)": "O=C(NCCCN1CCOCC1)c1ccc(Nc2nccc(-c3cc4ccccc4s3)n2)cc1", "test": "binding, competition with immobilised ligand", "setting": "1 µM", "remaining binding [%]": 2.3}
{"Structure (SMILES)": "CN(c1nccc(-c2cnn3ncccc23)n1)C1CC1", "test": "binding", "setting": "1 µM", "remaining binding [%]": 100}
{"Structure (SMILES)": "COc1ccc2c(c1)O[C@H](c1ccc(OC)c(OC)c1)C[C@@H]2NC(=O)C1(c2ccc3c(c2)OC(F)(F)O3)CC1", "test": "cell-free assay, competition with immobilised ligand", "setting": "1 µM", "remaining binding [%]": 100}
{"Structure (SMILES)": "F[C@@H]1CCN(c2nccc(-c3cnn4ncccc34)n2)C1", "test": "binding", "setting": "1 µM", "remaining binding [%]": 100}
{"Structure (SMILES)": "O=C(O)c1cc(-c2ccc(C3CCNCC3)cc2)c2ccc(-c3ccc(C(F)(F)F)cc3)cc2c1", "test": "cell-free assay, competition with immobilised ligand", "setting": "1 µM", "remaining binding [%]": 100}
{"Structure (SMILES)": "N[C@@H]1CCN(c2nccc(-c3cnn4ncccc34)n2)C1", "test": "binding", "setting": "1 µM", "remaining binding [%]": 81}
{"Structure (SMILES)": "CN(C(=O)c1ccccc1)c1cc(N(C)c2ccc3c(c2)CCc2ccc(C(=O)NCCN4CCOCC4)cc2C3=O)ccc1F", "test": "cell-free assay, competition with immobilised ligand", "setting": "1 µM", "remaining binding [%]": 80}
{"Structure (SMILES)": "O=C(c1ccc(Nc2ncc(Cl)c(-c3cc4ccccc4s3)n2)cc1)N1CCC(N2CCCC2)CC1", "test": "binding, competition with immobilised ligand", "setting": "1 µM", "remaining binding [%]": 53}
{"Structure (SMILES)": "C[C@@H]1CCN(c2nccc(-c3cnn4ncccc34)n2)C1", "test": "binding", "setting": "1 µM", "remaining binding [%]": 99}
{"Structure (SMILES)": "N#CC1(c2ccccn2)CCN(Cc2cc(C(=O)N3CCCC3)c(=O)n3ccccc23)CC1", "test": "cell-free assay, competition with immobilised ligand", "setting": "1 µM", "remaining binding [%]": 68}
{"Structure (SMILES)": "FC(F)(F)Oc1cccc(-c2cnc3ccc(-c4ccncc4)nn23)c1", "test": "cell-free assay, competition with immobilised ligand", "setting": "5 µM", "remaining binding [%]": 47}
{"Structure (SMILES)": "Cc1cnn2ncc(-c3ccnc(N(C)C)n3)c2c1", "test": "binding", "setting": "1 µM", "remaining binding [%]": 100}
{"Structure (SMILES)": "C[C@@]1(Cc2ccc(C#N)cc2)C(=O)N(c2cc(Cl)cc(Cl)c2)c2ncc(C(=O)NC3(c4nc(C5CCC5)no4)CC3)n21", "test": "cell-free assay, competition with immobilised ligand", "setting": "1 µM", "remaining binding [%]": 100}
{"Structure (SMILES)": "COc1cnc(Nc2cccc(S(N)(=O)=O)c2)nc1N1CCN(c2ccccc2)CC1", "test": "binding, competition with immobilised ligand", "setting": "1 µM", "remaining binding [%]": 100}
